{"data": "Results of several laboratories", "PIK3CG": "Phosphatidylinositol 4,5-bisphosphate 3-kinase catalytic subunit gamma isoform (PIK3CG, Homo sapiens, UniProt P48736)", "PTGS2": "Prostaglandin G/H synthase 2 (PTGS2, Homo sapiens, UniProt P35354)", "Inositol-tetrakisphosphate 1-kinase": "Inositol-tetrakisphosphate 1-kinase (Homo sapiens, UniProt Q13572)", "CHRM3": "Muscarinic acetylcholine receptor M3 (CHRM3, Homo sapiens, UniProt P20309)", "note": "Compare with care: the assays were run in different laboratories."}
{"Compound": "C=C(F)C(=O)N1CCN(c2nc(OC[C@@H]3CCCN3C)nc3c2CCN(c2cccc4cccc(Cl)c24)C3)C[C@@H]1CC#N", "target": "GTPase NRas (NRAS, Homo sapiens, UniProt P01111, C181S/C186S/G12C)", "test": "enzyme activity, inhibitor", "IC50 [nM]": 747}
{"Compound": "O=C1C(=Nc2ccccc2I)c2ccccc2N1Cc1cccc(Cl)c1", "target": "PIK3CG", "test": "enzyme activity, inhibitor, ADP detection", "IC50 [nM]": 4.07}
{"Compound": "CN(C)C(=O)c1cc2cnc(Nc3ccc(-c4ccc5c(=O)cc(N6CCOCC6)oc5c4)cc3)nc2n1C1CCCC1", "target": "PIK3CG", "test": "enzyme activity, inhibitor, radiometric", "IC50 [nM]": 3390}
{"Compound": "COc1cc(C=NNC(=O)c2cc(-c3ccccc3)n(-c3ccc(S(N)(=O)=O)cc3)n2)cc(OC)c1OC", "target": "PTGS2", "test": "enzyme activity, inhibitor", "IC50 [nM]": 2690}
{"Compound": "CN(C)C(=O)c1cc2cnc(Nc3cccc(-c4cccc5c(=O)cc(N6CCOCC6)oc45)c3)nc2n1C1CCCC1", "target": "PIK3CG", "test": "enzyme activity, inhibitor, radiometric", "IC50 [nM]": 6040}
{"Compound": "NC(=O)C1CN(C(=O)CCl)c2ccccc2O1 (centres unmarked)", "target": "Creatine kinase U-type, mitochondrial (CKMT1A, Homo sapiens, UniProt P12532)", "test": "enzyme activity, inhibitor, ADP detection", "setting": "pH 8.5", "IC50 [nM]": 3000}
{"Compound": "Nc1ncnc2c1ncn2[C@@H]1O[C@H](CO)C[C@H]1O", "target": "Inositol-tetrakisphosphate 1-kinase", "test": "enzyme activity, inhibitor, ADP detection", "IC50 [nM]": 2400}
{"Compound": "CN(C)C(=O)c1cc2cnc(Nc3ccc(-c4cccc5c(=O)cc(N6CCOCC6)oc45)cn3)nc2n1C1CCCC1", "target": "PIK3CG", "test": "enzyme activity, inhibitor, radiometric", "IC50 [nM]": "> 10000"}
{"Compound": "Nc1ncnc2c1cnn2C1CCCCC1", "target": "Inositol-tetrakisphosphate 1-kinase", "test": "enzyme activity, inhibitor, ADP detection", "IC50 [nM]": 440}
{"Compound": "Cc1cccc(N=C2C(=O)N(Cc3ccc(Br)cc3)c3ccccc32)c1", "target": "PIK3CG", "test": "enzyme activity, inhibitor, ADP detection", "IC50 [nM]": 9.8}
{"Compound": "O=C(CCNC(=O)CNC(=O)CC(c1ccccc1)(c1ccccc1)c1ccccc1)NC[C@@H]1CCCN(Cc2cccnc2F)C1", "target": "CHRM3", "test": "ligand displacement, radioligand", "setting": "cell membranes", "IC50 [nM]": 3800}
{"Compound": "CN(C)C(=O)c1cc2cnc(Nc3cc(C(=O)O)cc(-c4ccc5c(=O)cc(N6CCOCC6)oc5c4)c3)nc2n1C1CCCC1", "target": "PIK3CG", "test": "enzyme activity, inhibitor, radiometric", "IC50 [nM]": 17300}
{"Compound": "NS(=O)(=O)c1ccc(-n2nc(-c3nnc(S)o3)cc2-c2ccccc2)cc1", "target": "PTGS2", "test": "enzyme activity, inhibitor", "IC50 [nM]": 3730}
{"Compound": "O=C1C(=Nc2ccc(Cl)cc2Br)c2ccccc2N1Cc1ccc([N+](=O)[O-])cc1", "target": "PIK3CG", "test": "enzyme activity, inhibitor, ADP detection", "IC50 [nM]": 2.89}
{"Compound": "CN(C)C(=O)c1cc2cnc(Nc3ccc4c(=O)cc(N5CCNCC5)oc4c3)nc2n1C1CCCC1", "target": "PIK3CG", "test": "enzyme activity, inhibitor, radiometric", "IC50 [nM]": 6930}
{"Compound": "NS(=O)(=O)c1ccc(-n2nc(C(=O)NN3C(=O)CCC3=O)cc2-c2ccccc2)cc1", "target": "PTGS2", "test": "enzyme activity, inhibitor", "IC50 [nM]": 3630}
{"Compound": "Nc1ncnc2c1ncn2C1CCCO1 (centres unmarked)", "target": "Inositol-tetrakisphosphate 1-kinase", "test": "enzyme activity, inhibitor", "IC50 [nM]": 1000}
{"Compound": "COc1ccc(-c2oc3cc(Nc4ncc5cc(C(=O)N(C)C)n(C6CCCC6)c5n4)ccc3c(=O)c2F)cc1", "target": "PIK3CG", "test": "enzyme activity, inhibitor, radiometric", "IC50 [nM]": "> 10000"}
{"Compound": "O=C1Nc2ccccc2/C1=N/c1ccccc1Br", "target": "PIK3CG", "test": "enzyme activity, inhibitor, ADP detection", "IC50 [nM]": 176}
{"Compound": "c1ccc(COc2[nH]cnc3ncnc2-3)cc1", "target": "Inositol-tetrakisphosphate 1-kinase", "test": "enzyme activity, inhibitor, ADP detection", "IC50 [nM]": 2900}
{"Compound": "COc1nc2ccc(Br)cc2cc1[C@@H](c1ccccc1)[C@@](O)(CCN(C)C)c1cccc2ccccc12", "target": "Retinal dehydrogenase 2 (ALDH1A2, Homo sapiens, UniProt O94788)", "test": "enzyme activity, inhibitor, fluorescence", "setting": "15 min, pH 7.5", "IC50 [nM]": "< 10000"}
{"Compound": "CC(=NNC(=O)c1cc(-c2ccccc2)n(-c2ccc(S(N)(=O)=O)cc2)n1)c1ccc(Br)cc1", "target": "PTGS2", "test": "enzyme activity, inhibitor", "IC50 [nM]": 1250}
{"Compound": "CN(C)C(=O)c1cc2cnc(Nc3cncc(-c4ccc5c(=O)cc(N6CCOCC6)oc5c4)c3)nc2n1C1CCCC1", "target": "PIK3CG", "test": "enzyme activity, inhibitor, radiometric", "IC50 [nM]": 1200}
{"Compound": "Cc1ccc(CN2C(=O)C(=Nc3cccc(Cl)c3)c3ccccc32)cc1", "target": "PIK3CG", "test": "enzyme activity, inhibitor, ADP detection", "IC50 [nM]": 1.11}
{"Compound": "Nc1ncnc2c1ncn2[C@@H]1O[C@H](CO)[C@@H](O)[C@@H]1F", "target": "Inositol-tetrakisphosphate 1-kinase", "test": "enzyme activity, inhibitor, ADP detection", "IC50 [nM]": 3700}
{"Compound": "CN(C)C(=O)c1cc2cnc(Nc3ccc(-c4cccc5c(=O)cc(N6CCOCC6)oc45)c(F)c3)nc2n1C1CCCC1", "target": "PIK3CG", "test": "enzyme activity, inhibitor, radiometric", "IC50 [nM]": "> 10000"}
{"Compound": "COc1cc(N=C2C(=O)Nc3ccccc32)cc(OC)c1", "target": "PIK3CG", "test": "enzyme activity, inhibitor, ADP detection", "IC50 [nM]": 7.86}
{"Compound": "O=C(CCNC(=O)CNC(=O)CC(c1ccccc1)(c1ccccc1)c1ccccc1)NC[C@@H]1CCCN(Cc2ccc(F)nc2)C1", "target": "CHRM3", "test": "ligand displacement, radioligand", "setting": "cell membranes", "IC50 [nM]": 8200}
{"Compound": "CC(C)c1cccc(C(C)C)c1N=C1C(=O)N(Cc2ccccc2)c2ccccc21", "target": "PIK3CG", "test": "enzyme activity, inhibitor, ADP detection", "IC50 [nM]": 1.68}
{"Compound": "Nc1ncnc2c1ncn2C1CCCC1", "target": "Inositol-tetrakisphosphate 1-kinase", "test": "enzyme activity, inhibitor, ADP detection", "IC50 [nM]": 78}
{"Compound": "CCc1ccc(N=C2C(=O)Nc3ccccc32)cc1", "target": "PIK3CG", "test": "enzyme activity, inhibitor, ADP detection", "IC50 [nM]": 93.4}
{"Compound": "CC(C)NC(=O)COc1cccc(-c2nc(Nc3ccc4[nH]ncc4c3)c3ccccc3n2)c1", "target": "UDP-glucuronosyltransferase 1A1 (UGT1A1, Homo sapiens, UniProt P22309)", "test": "enzyme activity, inhibitor", "IC50 [nM]": 60.9}
